Reference: ChEMBL document CHEMBL1148371, “Sulfonyl-containing aldophosphamide analogues as novel anticancer prodrugs targeted against cyclophosphamide-resistant tumor cell lines” (J Med Chem, 2004)
pIC50: −log10 of the molar value.

What was measured:
[1] = test system: P388; test: In vivo antitumor activity against P388/0 (wild) leukemia in mice measured by increase in life span after 400 mg/kg compound administration; assay type: functional; conditions: Mus musculus
Procedure, shortened: (§1)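 CD2F1 mice (24–26 g) were implanted ip with 10^6 P388/0 or P388/CPA leukemia cells on day 0. A single ip dose (100, 200 or 400 mg/kg) in saline or saline–Tween 80 was given on day 1; vehicle controls were included. Five mice were used per dose. Survival was followed for 33 days against untreated controls and reported as % increase in life span and number of long-term survivors.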

[2] = test system: P388/CPA; test: In vivo antitumor activity against P388/CPA leukemia (resistant) in mice measured by increase in life span after 400 mg/kg compound administration; assay type: functional; conditions: Mus musculus; procedure, shortened: as §1
[3] = test system: P388/CPA; test: In vivo antitumor activity against P388/CPA leukemia in mice (resistant) measured by increase in life span after 100 mg/kg compound administration; assay type: functional; conditions: Mus musculus; procedure, shortened: as §1
[4] = test system: P388; test: In vivo antitumor activity against P388/0 (wild) leukemia in mice measured by increase in life span after 100 mg/kg compound administration; assay type: functional; conditions: Mus musculus; procedure, shortened: as §1
[5] = test system: P388; test: In vivo antitumor activity against P388/0 (wild) leukemia in mice measured by increase in life span after 200 mg/kg compound administration; assay type: functional; conditions: Mus musculus; procedure, shortened: as §1
[6] = test system: P388/CPA; test: In vivo antitumor activity against P388/CPA leukemia (resistant) in mice measured by increase in life span after 200 mg/kg compound administration; assay type: functional; conditions: Mus musculus; procedure, shortened: as §1
[7] = test system: V79; test: In vitro cytotoxicity against V-79 chinese hamster lung fibroblasts (3 hr drug exposure time) by clonogenic assay; assay type: functional, cell-based; conditions: Cricetulus griseus, V79, 3 h
Procedure, shortened: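 Subcloned V-79 cells in MEM with 10% heat-inactivated FBS were used. 500 log-phase cells per dish were seeded and left 12–15 h. Cells were exposed to drug or solvent for 3 h at 37 °C, rinsed with HBSS, and grown 5–6 days. Colonies were fixed with EtOH, stained with crystal violet and counted against solvent control. IC50 (50% loss of clonogenic survival) came from the semilog concentration–survival plot; three experiments.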

[8] = Half life period in human plasma using phosphate buffer (0.08 M); assay type: ADME, cell-free
[9] = Half life period in phosphate buffer (0.08 M); assay type: ADME
Procedure, shortened: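 Prodrug was incubated in 0.08 M phosphate buffer pH 7.4 at 37 °C with shaking, mostly at 3–9 mM (0.8 or 0.3 mM for some). Incubation was stopped with 2.0 M acetate pH 5.0 plus EtOH. Parent compound was quantified by silica TLC (UV 254 nm or NBP stain) and densitometry against a zero-time control. kobs came from the ln(% remaining) versus time slope; t1/2 = 0.693/kobs.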

[10] = In vivo antitumor activity against P388/0 (wild) leukemia in mice measured by increase in life span after 400 mg/kg compound administration; Toxic; assay type: toxicity, organism-based; set-up: dose 400 mg/kg; conditions: mouse; procedure, shortened: as §1
[11] = In vivo antitumor activity against P388/CPA leukemia (resistant) in mice measured by increase in life span after 400 mg/kg compound administration; Toxic; assay type: toxicity, organism-based; set-up: dose 400 mg/kg; conditions: mouse; procedure, shortened: as §1
[12] = test system: P388; test: Number of long-term (33-day) survival P388/0 (wild) leukemia mice (5) after 400 mg/kg compound administration; assay type: functional, Mus musculus; procedure, shortened: as §1
[13] = In vivo antitumor activity against P388/0 (wild) leukemia in mice measured by increase in life span after 200 mg/kg compound administration; Toxic; assay type: toxicity, organism-based; set-up: dose 200 mg/kg; conditions: mouse; procedure, shortened: as §1
[14] = Half life period in phosphate buffer (0.2 M); assay type: ADME

SMILES | ILS at 400 mg/kg [1] [%] | ILS at 400 mg/kg [2] [%] | ILS at 100 mg/kg [3] [%] | ILS at 100 mg/kg [4] [%] | ILS at 200 mg/kg [5] [%] | ILS at 200 mg/kg [6] [%] | pIC50 [7] | half-life [8] [h] | half-life [9] [h] | ILS [10] | ILS [11] | Number [12] | ILS [13] | half-life [14] [h]
Cc1ccc(S(=O)(=O)CCOP(N)(=O)N(CCCl)CCCl)cc1 (stereo not given) | 90 | 44 | 28 | 20 | 50 | 28 | 4.94 | 4.8 | 12.8 |  |  |  |  | 
O=[N+]([O-])c1ccc(S(=O)(=O)CCOP(=O)(N(CCCl)CCCl)N(CCCl)CCCl)cc1 |  |  | 84 | 100 | 120 | 68 | 5.74 | 0.37 | 0.69 | Toxic | Toxic |  |  | 
Cc1ccc(SCCO)cc1 |  |  |  |  |  |  | 4.16 |  |  |  |  |  |  | 
CS(=O)(=O)CCOP(=O)(N(CCCl)CCCl)N(CCCl)CCCl | 30 | 60 | 12 | 10 | 10 | 28 | 4.62 | 1.6 | 7.2 |  |  |  |  | 
CSCCOP(=O)(N(CCCl)CCCl)N(CCCl)CCCl |  |  |  |  |  |  | 4.16 |  |  |  |  |  |  | 
Cc1ccc(SCCOP(N)(=O)N(CCCl)CCCl)cc1 (stereo not given) |  |  |  |  |  |  | 4.16 |  |  |  |  |  |  | 
CS(=O)(=O)CCOP(=O)(NCCCl)NCCCl | 100 | 108 | 20 | 33 | 52 | 84 | 4.17 | 2.2 | 6.4 |  |  | 1 |  | 
CS(=O)(=O)CC(OP(=O)(N(CCCl)CCCl)N(CCCl)CCCl)c1ccccc1 (stereo not given) | 20 | 60 | 4 | 10 | 20 | 20 | 4.82 | 1 | 1.8 |  |  |  |  | 
O=[N+]([O-])c1ccc(S(=O)(=O)CCOP(=O)(NCCCl)NCCCl)cc1 |  |  | 60 | 71 | 138 | 92 | 5.68 | < 0.01 | 0.08 | Toxic | Toxic |  |  | 
O=P(NCCCl)(NCCCl)OCCS(=O)(=O)c1ccccc1 | 33 | 60 | 20 | 33 | 33 | 28 | 4.86 | 2.6 | 6.4 |  |  |  |  | 
O=[N+]([O-])c1ccc(SCCO)cc1 |  |  |  |  |  |  | 4.16 |  |  |  |  |  |  | 
CS(=O)(=O)CCOc1ccc([N+](=O)[O-])c([N+](=O)[O-])c1 |  |  |  |  |  |  | 4.16 |  |  |  |  |  |  | 
CSCCO |  |  |  |  |  |  | 4.16 |  |  |  |  |  |  | 
CSCC(OP(=O)(N(CCCl)CCCl)N(CCCl)CCCl)c1ccccc1 (stereo not given) |  |  |  |  |  |  | 4.16 |  |  |  |  |  |  | 
Cc1ccc(S(=O)(=O)CCOP(=O)(NCCCl)NCCCl)cc1 | 23 | 36 | 4 | 23 | 14 | 12 | 5.02 | 4.4 | 12.1 |  |  |  |  | 
CSCCOc1ccc([N+](=O)[O-])c([N+](=O)[O-])c1 |  |  |  |  |  |  | 4.16 |  |  |  |  |  |  | 
O=P(O)(NCCCl)NCCCl [PALIFOSFAMIDE] |  |  |  | 92 |  |  | 4.22 |  |  |  |  |  | Toxic | 1
